Published values of several laboratories.
Protocols differ between the studies behind these lines.
Cell line: MCF7
Effect on: cell growth or viability

COc1ccc(-c2cc(-c3ccc(C)cc3)nc3[nH]c(=O)[nH]c(=O)c23)cc1OC  IC50 (MTT; 48 h): 26.6 µM
C[C@@H]1CC[C@@H]([C@](C)(O)CNCc2ccccc2F)[C@H](OCc2ccccc2)C1  inhibition (MTT; 30 µM, 72 h): 89.6%
CC(=O)c1nn(-c2ccc(C)cc2)/c(=N/N=C(\C)c2ccc(NC(=O)c3ccccc3)cc2)s1  viability (MTT; 2.5 µM): 6.47%
Cc1ccc(-c2cc(-c3ccc(N(C)C)cc3)c3c(=O)[nH]c(=O)[nH]c3n2)cc1  IC50 (MTT; 48 h): 10.1 µM
Cc1nc(Nc2ccc3c(c2)/C(=C/c2ccccc2C)C(=O)N3C)c2ccccc2n1  IC50 (MTT): 21.4 µM
COc1ccc(-c2cc(-c3cc(OC)ccc3OC)c3c(=O)[nH]c(=O)[nH]c3n2)cc1  IC50 (MTT; 48 h): 14.3 µM
CC(=O)c1c(C)c2cnc(Nc3ccc(N4CCNCC4)cn3)nc2n(C2CCCC2)c1=O  EC50 (5 days): 0.0383 µM
O=C(NO)c1ccc(CNc2nc3cccc(-c4ccc5c(c4)OCO5)n3n2)cc1  GI50 (SRB): 0.65 µM
C[C@@H]1CC[C@@H]([C@@](O)(CNCc2ccccc2)COCc2ccccc2)[C@H](OCc2ccccc2)C1  inhibition (MTT; 10 µM, 72 h): 94.8%
CC(=O)c1nn(-c2ccccc2Cl)/c(=N/N=C(\C)c2ccc(NC(=O)c3ccccc3)cc2)s1  viability (MTT; 10 µM): 5.78%
CC(=NNC(=O)c1ccccc1Br)c1ccc(Nc2nnc(-c3ccc(Cl)cc3)c3ccccc23)cc1  cell death (MTT; 0.625 µM): 24.1%
COc1ccc(-c2cc(-c3ccc(C)cc3)nc3c2c(=O)n(C)c(=O)n3C)cc1OC  IC50 (MTT; 48 h): 29.5 µM
CN(C)C(=O)c1cc2cnc(Nc3ccc(N4CCNCC4)cn3)nc2n1C1CCCC1  EC50 (5 days): 0.101 µM
CC(=NNC(=S)Nc1ccccc1)c1ccc(Nc2nnc(-c3ccc(Cl)cc3)c3ccccc23)cc1  viability (MTT; 10 µM, 24 h): 3.45%
Cc1ccc(-c2cc(-c3c(Cl)cccc3Cl)c3c(=O)[nH]c(=O)[nH]c3n2)cc1  IC50 (MTT; 48 h): 39 µM
CC(=NNC(=O)c1ccncc1)c1ccc(Nc2nnc(-c3ccc(Cl)cc3)c3ccccc23)cc1  viability (MTT; 2.5 µM, 24 h): 5.58%
C[C@@H]1CC[C@@H]([C@](O)(CNCc2ccccc2)COCc2ccc(F)cc2)[C@H](OCc2ccc(F)cc2)C1  inhibition (MTT; 30 µM, 72 h): 100%
C[C@H](Nc1ccc2c(c1)OCCn1cc(N3C(=O)OC[C@H]3C(F)F)nc1-2)C(N)=O  EC50 (5 days): 0.0193 µM
Cc1ccc(-c2cc(-c3ccc(Cl)c(F)c3)c3c(=O)[nH]c(=O)[nH]c3n2)cc1  IC50 (MTT; 48 h): 14.6 µM
COc1cccc2c1C(=O)c1c(O)c3c(c(O)c1C2=O)C[C@@](O)(C(=O)CO)C[C@@H]3O[C@H]1C[C@H](N)[C@H](O)[C@H](C)O1  GI50 (MTT): 7.32 µM
CC(=NNC(=O)c1cccnc1)c1ccc(Nc2nnc(-c3ccc(Cl)cc3)c3ccccc23)cc1  viability (MTT; 0.312 µM, 24 h): 100%
C[C@@H]1CC[C@@H]([C@](C)(O)CNCc2cccc3ccccc23)[C@H](OCc2ccccc2)C1  inhibition (MTT; 10 µM, 72 h): 61.5%
COc1cccc2c1C(=O)c1c(O)c3c(c(O)c1C2=O)C[C@@](O)(C(=O)CO)C[C@@H]3O[C@H]1C[C@H](N)[C@H](O)[C@H](C)O1  inhibition (MTT; 100 µM, 48 h): 96.8%
O=C(Nc1ccc(Oc2nnc(-c3ccc(Cl)cc3)c3ccccc23)cc1)c1cccc([N+](=O)[O-])c1  cell death (MTT; 5 µM): 92.1%
O=C1CC[C@H](N2Cc3cc(N4CCN(CC5CCN(c6ccc([C@@H]7c8ccc(O)cc8CC[C@@H]7c7ccccc7)cc6)CC5)CC4)ccc3C2=O)C(=O)N1  GI50 (ATP luminescence; 5 days): 0.0033 µM
C[C@@H]1CC[C@@H]([C@@](O)(CNCc2cccc3ccccc23)COCc2ccccc2)[C@H](OCc2ccccc2)C1  inhibition (MTT; 10 µM, 72 h): 82.9%
CC(=NNC(N)=S)c1ccc(Nc2nnc(-c3ccc(Cl)cc3)c3ccccc23)cc1  viability (MTT; 5 µM, 24 h): 9.07%
COc1ccc(COC[C@@](O)(CNCc2ccc(F)cc2)[C@@H]2CC[C@@H](C)C[C@H]2OCc2ccc(OC)cc2)cc1  inhibition (MTT; 10 µM, 72 h): 94.5%
CCOC(=O)c1nn(-c2cccc(Cl)c2)/c(=N/N=C(\C)c2ccc(NC(=O)c3ccccc3)cc2)s1  viability (MTT; 2.5 µM): 2.67%
C[C@@H]1CC[C@@H]([C@](C)(O)CNCc2ccccc2)[C@H](OCc2ccccc2)C1  inhibition (MTT; 30 µM, 72 h): 98%
CC(=O)Nc1ccc(Oc2nnc(-c3ccc(Cl)cc3)c3ccccc23)cc1  viability (MTT; 0.625 µM, 24 h): 4.91%
CC(=O)Nc1ccc(/C(C)=N/N=c2\sc(C(C)=O)nn2-c2ccc(C)cc2)cc1  viability (MTT; 1.25 µM): 49.5%
